Measured values from ChEMBL document CHEMBL1921709, “Synthesis and activity of new macrolones: conjugates between 6(7)-(2'-aminoethyl)-amino-1-cyclopropyl-3-carboxylic acid (2'-hydroxyethyl) amides and 4″-propenoyl-azithromycin” (2011).
≈ marks a conversion by molar mass, not a printed value.

Experiments:
Format in all cases: functional
Streptococcus pneumoniae [1] = test: Antibacterial activity against constitutive macrolide, lincosamide, streptogramin-resistant Streptococcus pneumoniae 58 spain by broth microdilution method
How it was run: (§1)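 CLSI broth microdilution MIC with automated double dilutions of compound. The medium was supplemented with 5% horse serum in place of lysed blood. Bacteria were pre-grown on appropriate agar plates.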

Staphylococcus aureus [2] = test: Antibacterial activity against constitutive macrolide, lincosamide, streptogramin-resistant Staphylococcus aureus PK2 by broth microdilution method
How it was run: (§2)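 Standard CLSI broth microdilution MIC test with automated double dilutions of compound. Bacteria were pre-grown on appropriate agar plates.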

Staphylococcus aureus [3] = test: Antibacterial activity against efflux-mediated macrolide-resistant Staphylococcus aureus PK1 by broth microdilution method; how it was run: as §2
Haemophilus influenzae = test: Antibacterial activity against Haemophilus influenzae ATCC 49247 by broth microdilution method
How it was run: (§3)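 Broth microdilution following CLSI guidelines, using two-fold serial dilutions of compound. Bacteria were first grown on appropriate agar plates. Read-out is growth inhibition, reported as MIC.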

Streptococcus pyogenes [4] = test: Antibacterial activity against efflux-mediated macrolide-resistant Streptococcus pyogenes Finland 2 by broth microdilution method; how it was run: as §1
Streptococcus pyogenes [5] = test: Antibacterial activity against constitutive macrolide, lincosamide, streptogramin-resistant Streptococcus pyogenes 166 GR-Micro by broth microdilution method; how it was run: as §1
Streptococcus pyogenes [6] = test: Antibacterial activity against erythromycin-sensitive Streptococcus pyogenes 3565 by broth microdilution method
How it was run: (§4)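 Broth microdilution following CLSI guidelines, except that 5% horse serum replaced lysed blood in the Streptococcus medium. Two-fold serial dilutions of compound were used. Bacteria were first grown on appropriate agar plates. Read-out is growth inhibition, reported as MIC.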

Streptococcus pneumoniae [7] = test: Antibacterial activity against efflux-mediated macrolide-resistant Streptococcus pneumoniae Ci137 by broth microdilution method; how it was run: as §1
Staphylococcus aureus [8] = test: Antibacterial activity against erythromycin-sensitive Staphylococcus aureus ATCC 13709 by broth microdilution method; how it was run: as §3
Streptococcus pneumoniae [9] = test: Antibacterial activity against inducible macrolide-resistant, constitutive lincosamide and streptogramin-resistant Streptococcus pneumoniae 134 GR M by broth microdilution method; how it was run: as §1
Streptococcus pneumoniae [10] = test: Antibacterial activity against erythromycin-sensitive Streptococcus pneumoniae SP 030 by broth microdilution method; how it was run: as §4
Moraxella catarrhalis = test: Antibacterial activity against Moraxella catarrhalis ATCC 23246 by broth microdilution method; how it was run: as §3
Streptococcus pyogenes [11] = test: Antibacterial activity against inducible macrolide-lincosamide-streptogramin B resistant Streptococcus pyogenes Finland 11 by broth microdilution method; how it was run: as §1
Staphylococcus aureus [12] = test: Antibacterial activity against inducible macrolide, lincosamide and streptogramin B-resistant Staphylococcus aureus 90256/97 by broth microdilution method; how it was run: as §2

`NCCNc1cc2c(cc1F)c(=O)c(C(=O)NCCO)cn2C1CC1` was tested, and the MIC (Streptococcus pneumoniae [1]) was > 64 µg/mL, the MIC (Staphylococcus aureus [2]) was > 64 µg/mL and the MIC (Staphylococcus aureus [3]) was > 64 µg/mL. The MIC (Haemophilus influenzae) was > 64 µg/mL, the MIC (Streptococcus pyogenes [4]) was > 64 µg/mL and the MIC (Streptococcus pyogenes [5]) was > 64 µg/mL. The MIC (Streptococcus pyogenes [6]) was > 64 µg/mL, the MIC (Streptococcus pneumoniae [7]) was > 64 µg/mL and the MIC (Staphylococcus aureus [8]) was > 64 µg/mL. For the same compound, the MIC (Streptococcus pneumoniae [9]) was > 64 µg/mL, the MIC (Streptococcus pneumoniae [10]) was > 64 µg/mL and the MIC (Moraxella catarrhalis) was > 64 µg/mL. The MIC (Streptococcus pyogenes [11]) was > 64 µg/mL and the MIC (Staphylococcus aureus [12]) was > 64 µg/mL.
`CC[C@H]1OC(=O)[C@H](C)[C@@H](O[C@H]2C[C@@](C)(OC)[C@@H](O)[C@H](C)O2)[C@H](C)[C@@H](O[C@@H]2O[C@H](C)C[C@H](N(C)C)[C@H]2O)[C@](C)(O)C[C@@H](C)CN(C)[C@H](C)[C@@H](O)[C@]1(C)O` [AZITHROMYCIN] was tested, and the MIC (Streptococcus pneumoniae [1]) was > 64 µg/mL, the MIC (Staphylococcus aureus [2]) was > 64 µg/mL and the MIC (Staphylococcus aureus [3]) was > 64 µg/mL. The MIC (Haemophilus influenzae) was 1 µg/mL (≈ 1.34 µM), the MIC (Streptococcus pyogenes [4]) was 8 µg/mL (≈ 10.7 µM) and the MIC (Streptococcus pyogenes [5]) was > 64 µg/mL. For the same compound, the MIC (Streptococcus pyogenes [6]) was ≤ 0.125 µg/mL, the MIC (Streptococcus pneumoniae [7]) was 8 µg/mL (≈ 10.7 µM) and the MIC (Staphylococcus aureus [8]) was 0.5 µg/mL (≈ 0.668 µM). The MIC (Streptococcus pneumoniae [9]) was > 64 µg/mL, the MIC (Streptococcus pneumoniae [10]) was ≤ 0.125 µg/mL and the MIC (Moraxella catarrhalis) was ≤ 0.125 µg/mL. For the same compound, the MIC (Streptococcus pyogenes [11]) was 16 µg/mL (≈ 21.4 µM) and the MIC (Staphylococcus aureus [12]) was > 64 µg/mL.
With `NCCNc1cc2c(=O)c(C(=O)NCCO)cn(C3CC3)c2cc1Cl` the MIC (Streptococcus pneumoniae [1]) was > 64 µg/mL, the MIC (Staphylococcus aureus [2]) was > 64 µg/mL and the MIC (Staphylococcus aureus [3]) was > 64 µg/mL. The MIC (Haemophilus influenzae) was > 64 µg/mL, the MIC (Streptococcus pyogenes [4]) was > 64 µg/mL and the MIC (Streptococcus pyogenes [5]) was > 64 µg/mL. The MIC (Streptococcus pyogenes [6]) was > 64 µg/mL, the MIC (Streptococcus pneumoniae [7]) was > 64 µg/mL and the MIC (Staphylococcus aureus [8]) was > 64 µg/mL. The MIC (Streptococcus pneumoniae [9]) was > 64 µg/mL, the MIC (Streptococcus pneumoniae [10]) was 64 µg/mL (≈ 175 µM) and the MIC (Moraxella catarrhalis) was 64 µg/mL (≈ 175 µM). For the same compound, the MIC (Streptococcus pyogenes [11]) was > 64 µg/mL and the MIC (Staphylococcus aureus [12]) was > 64 µg/mL.
With `CC[C@H]1OC(=O)[C@H](C)[C@@H](O[C@H]2C[C@@](C)(OC)[C@@H](OC(=O)CCN(C)CCNc3ccc4c(c3)c(=O)c(C(=O)NCCO)cn4C3CC3)[C@H](C)O2)[C@H](C)[C@@H](O[C@@H]2O[C@H](C)C[C@H](N(C)C)[C@H]2O)[C@](C)(O)C[C@@H](C)CN(C)[C@H](C)[C@@H](O)[C@]1(C)O` the MIC (Streptococcus pneumoniae [1]) was > 64 µg/mL, the MIC (Staphylococcus aureus [2]) was > 64 µg/mL and the MIC (Staphylococcus aureus [3]) was 64 µg/mL (≈ 55.8 µM). For the same compound, the MIC (Haemophilus influenzae) was 4 µg/mL (≈ 3.49 µM), the MIC (Streptococcus pyogenes [4]) was 4 µg/mL (≈ 3.49 µM) and the MIC (Streptococcus pyogenes [5]) was > 64 µg/mL. The MIC (Streptococcus pyogenes [6]) was 0.25 µg/mL (≈ 0.218 µM), the MIC (Streptococcus pneumoniae [7]) was 1 µg/mL (≈ 0.871 µM) and the MIC (Staphylococcus aureus [8]) was 2 µg/mL (≈ 1.74 µM). For the same compound, the MIC (Streptococcus pneumoniae [9]) was 4 µg/mL (≈ 3.49 µM), the MIC (Streptococcus pneumoniae [10]) was ≤ 0.125 µg/mL and the MIC (Moraxella catarrhalis) was 1 µg/mL (≈ 0.871 µM). For the same compound, the MIC (Streptococcus pyogenes [11]) was 4 µg/mL (≈ 3.49 µM) and the MIC (Staphylococcus aureus [12]) was > 64 µg/mL.
`CC[C@H]1OC(=O)[C@H](C)[C@@H](O[C@H]2C[C@@](C)(OC)[C@@H](OC(=O)CCNCCNc3cc4c(=O)c(C(=O)NCCO)cn(C5CC5)c4cc3Cl)[C@H](C)O2)[C@H](C)[C@@H](O[C@@H]2O[C@H](C)C[C@H](N(C)C)[C@H]2O)[C@](C)(O)C[C@@H](C)CN(C)[C@H](C)[C@@H](O)[C@]1(C)O` was tested, and the MIC (Streptococcus pneumoniae [1]) was 16 µg/mL (≈ 13.7 µM), the MIC (Staphylococcus aureus [2]) was > 64 µg/mL and the MIC (Staphylococcus aureus [3]) was > 64 µg/mL. For the same compound, the MIC (Haemophilus influenzae) was 4 µg/mL (≈ 3.43 µM), the MIC (Streptococcus pyogenes [4]) was 4 µg/mL (≈ 3.43 µM) and the MIC (Streptococcus pyogenes [5]) was 32 µg/mL (≈ 27.4 µM). For the same compound, the MIC (Streptococcus pyogenes [6]) was ≤ 0.125 µg/mL, the MIC (Streptococcus pneumoniae [7]) was 2 µg/mL (≈ 1.71 µM) and the MIC (Staphylococcus aureus [8]) was 4 µg/mL (≈ 3.43 µM). For the same compound, the MIC (Streptococcus pneumoniae [9]) was 32 µg/mL (≈ 27.4 µM), the MIC (Streptococcus pneumoniae [10]) was ≤ 0.125 µg/mL and the MIC (Moraxella catarrhalis) was 0.5 µg/mL (≈ 0.428 µM). For the same compound, the MIC (Streptococcus pyogenes [11]) was 1 µg/mL (≈ 0.856 µM) and the MIC (Staphylococcus aureus [12]) was > 64 µg/mL.
In the case of `CC[C@H]1OC(=O)[C@H](C)[C@@H](O[C@H]2C[C@@](C)(OC)[C@@H](OC(=O)CCN(C)CCNc3cc4c(cc3F)c(=O)c(C(=O)NCCO)cn4C3CC3)[C@H](C)O2)[C@H](C)[C@@H](O[C@@H]2O[C@H](C)C[C@H](N(C)C)[C@H]2O)[C@](C)(O)C[C@@H](C)CN(C)[C@H](C)[C@@H](O)[C@]1(C)O`, the MIC (Streptococcus pneumoniae [1]) is reported as > 64 µg/mL, the MIC (Staphylococcus aureus [2]) is reported as > 64 µg/mL and the MIC (Staphylococcus aureus [3]) is reported as > 64 µg/mL. The MIC (Haemophilus influenzae) was 16 µg/mL (≈ 13.7 µM), the MIC (Streptococcus pyogenes [4]) was 16 µg/mL (≈ 13.7 µM) and the MIC (Streptococcus pyogenes [5]) was > 64 µg/mL. The MIC (Streptococcus pyogenes [6]) was 0.5 µg/mL (≈ 0.429 µM), the MIC (Streptococcus pneumoniae [7]) was 2 µg/mL (≈ 1.72 µM) and the MIC (Staphylococcus aureus [8]) was 16 µg/mL (≈ 13.7 µM). The MIC (Streptococcus pneumoniae [9]) was 16 µg/mL (≈ 13.7 µM), the MIC (Streptococcus pneumoniae [10]) was ≤ 0.125 µg/mL and the MIC (Moraxella catarrhalis) was 8 µg/mL (≈ 6.86 µM). The MIC (Streptococcus pyogenes [11]) was 16 µg/mL (≈ 13.7 µM) and the MIC (Staphylococcus aureus [12]) was > 64 µg/mL.
